Measured values reported in ChEMBL document CHEMBL2424551, “Synthesis, in vitro evaluation and molecular modelling of naphthalimide analogue as anticancer agents” (2013).
Activity calls are given as the source filed them. No cut-off for these calls is given here.

Assays:
Assay type in all cases: functional
CCRF-CEM = assay: Growth inhibition of human CCRF-CEM cells at 10 uM after 48 hrs by SRB assay; settings: read-out: GI
Method in brief: (§1)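 Cells grown in RPMI 1640 with 5% FBS and 2 mM L-glutamine, plated at 5000–40,000 cells/well by doubling time and preincubated 24 h (37 °C, 5% CO2); a time-zero plate is TCA-fixed. Single dose added, then 48 h incubation. Fixed with cold TCA, stained with 0.4% SRB, dye solubilized in 10 mM Tris base, absorbance at 515 nm; percent growth vs time-zero and untreated control.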

MDA-MB-468 = assay: Growth inhibition of human MDA-MB-468 cells at 10 uM after 48 hrs by SRB assay; method in brief: as §1
SF-295 = assay: Growth inhibition of human SF295 cells at 10 uM after 48 hrs by SRB assay; settings: SF-295, 48 h, read-out: GI; method in brief: as §1
[1] = Growth inhibition of human NCI-ADR-RES cells at 10 uM after 48 hrs by SRB assay; settings: read-out: GI; method in brief: as §1
SW-620 = assay: Growth inhibition of human SW620 cells at 10 uM after 48 hrs by SRB assay; settings: SW-620, 48 h, read-out: GI
Method in brief: (§2)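 NCI 60-cell-line screen with a single 10 µM dose. Cells are grown in RPMI 1640 with 5% FBS and 2 mM L-glutamine, plated at 5000–40,000 cells/well according to doubling time, and preincubated 24 h at 37 °C, 5% CO2; time-zero plates are TCA-fixed at that point. Drug exposure is 48 h. Adherent cells are fixed with cold TCA, stained with 0.4% SRB in 1% acetic acid and read at 515 nm. Percent growth is calculated relative to time-zero and untreated controls and reported as GI%.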

CAKI-1 = assay: Growth inhibition of human Caki1 cells at 10 uM after 48 hrs by SRB assay; settings: CAKI-1, 48 h, read-out: GI; method in brief: as §1
786-0 = assay: Growth inhibition of human 786-0 cells at 10 uM after 48 hrs by SRB assay; settings: 786-0, 48 h, read-out: GI; method in brief: as §1
ACHN = assay: Growth inhibition of human ACHN cells at 10 uM after 48 hrs by SRB assay; settings: read-out: GI; method in brief: as §1
RPMI-8226 = assay: Growth inhibition of human RPMI8226 cells at 10 uM after 48 hrs by SRB assay; settings: RPMI-8226, 48 h, read-out: GI; method in brief: as §1
NCI-H460 = assay: Growth inhibition of human NCI-H460 cells at 10 uM after 48 hrs by SRB assay; settings: NCI-H460, 48 h, read-out: GI; method in brief: as §1
HL-60(TB) = assay: Growth inhibition of human HL-60(TB) cells at 10 uM after 48 hrs by SRB assay; settings: HL-60, 48 h, read-out: GI
Method in brief: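 Single-concentration pass across the 60-line panel in RPMI 1640 with 5% FBS. Cells preincubated 24 h, then exposed 48 h at 37 °C, 5% CO2. Read by SRB staining with absorbance at 515 nm. Percent growth is taken relative to time-zero and untreated controls and reported as percent growth inhibition (GI %).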

U-251 = assay: Growth inhibition of human U251 cells at 10 uM after 48 hrs by SRB assay; settings: U-251, 48 h, read-out: GI; method in brief: as §2
SNB-75 = assay: Growth inhibition of human SNB75 cells at 10 uM after 48 hrs by SRB assay; settings: SNB-75, 48 h, read-out: GI; method in brief: as §2
BT-549 = assay: Growth inhibition of human BT549 cells at 10 uM after 48 hrs by SRB assay; settings: BT-549, 48 h, read-out: GI; method in brief: as §1
NCI-H322M = assay: Growth inhibition of human NCI-H322M cells at 10 uM after 48 hrs by SRB assay; settings: read-out: GI; method in brief: as §1
T47D = assay: Growth inhibition of human T47D cells at 10 uM after 48 hrs by SRB assay; settings: read-out: GI; method in brief: as §2
PC-3 = assay: Growth inhibition of human PC3 cells at 10 uM after 48 hrs by SRB assay; settings: PC-3, 48 h, read-out: GI; method in brief: as §1
MDA-MB-231 = assay: Growth inhibition of human MDA-MB-231 cells at 10 uM after 48 hrs by SRB assay; settings: MDA-MB-231, 48 h, read-out: GI; method in brief: as §1
OVCAR-5 = assay: Growth inhibition of human OVCAR5 cells at 10 uM after 48 hrs by SRB assay; settings: OVCAR-5, 48 h, read-out: GI; method in brief: as §1
K562 = assay: Growth inhibition of human K562 cells at 10 uM after 48 hrs by SRB assay; settings: K562, 48 h, read-out: GI; method in brief: as §1
DU-145 = assay: Growth inhibition of human DU145 cells at 10 uM after 48 hrs by SRB assay; settings: DU-145, 48 h, read-out: GI; method in brief: as §1
SK-MEL-5 = assay: Growth inhibition of human SK-MEL-5 cells at 10 uM after 48 hrs by SRB assay; settings: SK-MEL-5, 48 h, read-out: GI; method in brief: as §1
HCT-116 = assay: Growth inhibition of human HCT116 cells at 10 uM after 48 hrs by SRB assay; settings: HCT-116, 48 h, read-out: GI; method in brief: as §1
NCI-H226 = assay: Growth inhibition of human NCI-H226 cells at 10 uM after 48 hrs by SRB assay; settings: NCI-H226, 48 h, read-out: GI; method in brief: as §1
HOP-62 = assay: Growth inhibition of human HOP62 cells at 10 uM after 48 hrs by SRB assay; settings: HOP-62, 48 h, read-out: GI; method in brief: as §1
KM12 = assay: Growth inhibition of human KM12 cells at 10 uM after 48 hrs by SRB assay; settings: KM12, 48 h, read-out: GI; method in brief: as §1
NCI-H522 = assay: Growth inhibition of human NCI-H522 cells at 10 uM after 48 hrs by SRB assay; settings: NCI-H522, 48 h, read-out: GI; method in brief: as §1
SN12C = assay: Growth inhibition of human SN12C cells at 10 uM after 48 hrs by SRB assay; settings: read-out: GI; method in brief: as §2
MDA-MB-435 = assay: Growth inhibition of human MDA-MB-435 cells at 10 uM after 48 hrs by SRB assay; settings: MDA-MB-435, 48 h, read-out: GI; method in brief: as §1
SK-OV-3 = assay: Growth inhibition of human SKOV3 cells at 10 uM after 48 hrs by SRB assay; settings: SK-OV-3, 48 h, read-out: GI; method in brief: as §2
UACC-62 = assay: Growth inhibition of human UACC62 cells at 10 uM after 48 hrs by SRB assay; settings: UACC-62, 48 h, read-out: GI; method in brief: as §2
NCI-H23 = assay: Growth inhibition of human NCI-H23 cells at 10 uM after 48 hrs by SRB assay; settings: NCI-H23, 48 h, read-out: GI; method in brief: as §1
HOP-92 = assay: Growth inhibition of human HOP92 cells at 10 uM after 48 hrs by SRB assay; settings: HOP-92, 48 h, read-out: GI; method in brief: as §1
HCT-15 = assay: Growth inhibition of human HCT15 cells at 10 uM after 48 hrs by SRB assay; settings: HCT-15, 48 h, read-out: GI; method in brief: as §1

| Compound | inhibition of growth at 10 µM (CCRF-CEM) [%] | growth inhibition (GI) (MDA-MB-468) | inhibition of growth at 10 µM (SF-295) [%] | inhibition of growth at 10 µM [1] [%] | inhibition of growth at 10 µM (SW-620) [%] | inhibition of growth at 10 µM (CAKI-1) [%] | inhibition of growth at 10 µM (786-0) [%] | inhibition of growth at 10 µM (ACHN) [%] | inhibition of growth at 10 µM (RPMI-8226) [%] | inhibition of growth at 10 µM (NCI-H460) [%] | inhibition of growth at 10 µM (HL-60(TB)) [%] | inhibition of growth at 10 µM (U-251) [%] | inhibition of growth at 10 µM (SNB-75) [%] | inhibition of growth at 10 µM (BT-549) [%] | inhibition of growth at 10 µM (NCI-H322M) [%] | inhibition of growth at 10 µM (T47D) [%] | inhibition of growth at 10 µM (PC-3) [%] | inhibition of growth at 10 µM (MDA-MB-231) [%] | inhibition of growth at 10 µM (OVCAR-5) [%] | inhibition of growth at 10 µM (K562) [%] | also measured |
| --- | --- | --- | --- | --- | --- | --- | --- | --- | --- | --- | --- | --- | --- | --- | --- | --- | --- | --- | --- | --- | --- |
| O=c1c2cccc3c(Nc4ccc(Br)cn4)ccc(c32)c2nc3ccccc3n12 | < 20 | Active | < 20 | < 20 | < 20 | < 20 | < 20 | < 20 | 43.8 | < 20 | < 20 | < 20 | 56 | < 20 | 22.1 | 81.6 | 23.3 | 33.8 | < 20 | < 20 | inhibition of growth at 10 µM (DU-145): < 20%; inhibition of growth at 10 µM (SK-MEL-5): 23.8%; inhibition of growth at 10 µM (HCT-116): < 20%; inhibition of growth at 10 µM (NCI-H226): < 20%; inhibition of growth at 10 µM (HOP-62): < 20%; inhibition of growth at 10 µM (KM12): 22.8%; inhibition of growth at 10 µM (NCI-H522): < 20%; inhibition of growth at 10 µM (SN12C): < 20%; inhibition of growth at 10 µM (MDA-MB-435): < 20%; inhibition of growth at 10 µM (SK-OV-3): < 20%; inhibition of growth at 10 µM (UACC-62): < 20%; inhibition of growth at 10 µM (NCI-H23): < 20%; inhibition of growth at 10 µM (HOP-92): 37.6%; inhibition of growth at 10 µM (HCT-15): 28% |
| O=c1c2cccc3c(N4CCOCC4)ccc(c32)c2nc3ccccc3n12 | < 20 | Active | < 20 | < 20 | < 20 | 30.4 | < 20 | < 20 | < 20 | < 20 | < 20 | < 20 | 20.9 | < 20 | < 20 | 61.9 | < 20 | < 20 | < 20 | < 20 | inhibition of growth at 10 µM (DU-145): < 20%; inhibition of growth at 10 µM (SK-MEL-5): 26.6%; inhibition of growth at 10 µM (HCT-116): < 20%; inhibition of growth at 10 µM (NCI-H226): < 20%; inhibition of growth at 10 µM (HOP-62): < 20%; inhibition of growth at 10 µM (KM12): 21.9%; inhibition of growth at 10 µM (NCI-H522): < 20%; inhibition of growth at 10 µM (SN12C): < 20%; inhibition of growth at 10 µM (MDA-MB-435): < 20%; inhibition of growth at 10 µM (SK-OV-3): < 20%; inhibition of growth at 10 µM (UACC-62): 37.9%; inhibition of growth at 10 µM (NCI-H23): 23.1%; inhibition of growth at 10 µM (HOP-92): 40.8%; inhibition of growth at 10 µM (HCT-15): < 20% |
